Converted amounts (≈) assume the structure as drawn.
Legend:
[1] = system: Escherichia coli; test: Antibacterial activity against Escherichia coli KCTC 1924 after 24 hrs by two-fold serial dilution method; format: functional; conditions: KCTC 1924, 24 h
Outline: (§1)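 Broth microdilution in Mueller-Hinton broth over final concentrations of 64–0.5. Bacteria were grown to mid-log phase and diluted 1000-fold, then inoculated at 10⁵ CFU/mL. Compounds were dissolved in DMSO, with final DMSO at most 0.05%. Plates were incubated 24 h at 37 °C and growth read as absorbance at 650 nm. MIC is the concentration giving complete growth inhibition. Three independent runs.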

[2] = system: Salmonella typhimurium; test: Antibacterial activity against Salmonella typhimurium 2421 after 24 hrs by two-fold serial dilution method; format: functional, Salmonella enterica subsp. enterica serovar Typhimurium; conditions: Salmonella enterica, 2421, 24 h; outline: as §1
[3] = system: Candida albicans; test: Antifungal activity against Candida albicans 7535 by two-fold serial dilution method; format: functional
[4] = system: Streptococcus mutans; test: Antibacterial activity against Streptococcus mutans 3065 after 24 hrs by two-fold serial dilution method; format: functional; conditions: Streptococcus mutans, 3065, 24 h; outline: as §1
[5] = system: Staphylococcus aureus; test: Antibacterial activity against Staphylococcus aureus 209 after 24 hrs by two-fold serial dilution method; format: functional; conditions: Staphylococcus aureus, 209, 24 h
Outline: (§2)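 Broth microdilution in Mueller-Hinton broth. Bacteria grown to mid-log phase, diluted 1000-fold, and inoculated at 10⁵ CFU/mL. Test compounds in DMSO, final DMSO not above 0.05%, final concentrations 64-0.5 µg/mL. Incubation 24 h at 37 °C, growth read as absorbance at 650 nm. MIC taken as the lowest concentration giving complete growth inhibition. Run three times.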

[6] = system: Staphylococcus aureus; test: Antibacterial activity against quinolone-resistant Staphylococcus aureus CCARM 3519 after 24 hrs by two-fold serial dilution method; format: functional; conditions: CCARM 3519, 24 h; outline: as §2
[7] = system: Pseudomonas aeruginosa; test: Antibacterial activity against Pseudomonas aeruginosa 2004 after 24 hrs by two-fold serial dilution method; format: functional; conditions: Pseudomonas aeruginosa, 2004, 24 h; outline: as §1
[8] = system: Staphylococcus aureus; test: Antibacterial activity against Staphylococcus aureus RN4220 after 24 hrs by two-fold serial dilution method; format: functional; conditions: RN4220, 24 h; outline: as §2
[9] = system: Mus musculus; test: Antiinflammatory activity in mouse assessed as inhibition of xylene-induced ear edema at 50 mg/kg, ip administered 30 mins before xylene challenge relative to control; format: functional
Outline: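 Mice received compound freshly dissolved in DMSO, 50 mg/kg ip at 0.05 mL/20 g body weight; vehicle controls got DMSO alone. After 30 min, 20 µL xylene was applied to the right ear. After a further 30 min, 7 mm plugs were cut from treated and untreated ears and edema taken as their weight difference. Result is % edema reduction versus vehicle controls.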

[10] = system: Pseudomonas aeruginosa; test: Antibacterial activity against Pseudomonas aeruginosa 2742 after 24 hrs by two-fold serial dilution method; format: functional; conditions: Pseudomonas aeruginosa, 2742, 24 h; outline: as §1
[11] = system: Escherichia coli; test: Antibacterial activity against Escherichia coli CCARM 1356 after 24 hrs by two-fold serial dilution method; format: functional; conditions: CCARM 1356, 24 h; outline: as §1
[12] = system: Staphylococcus aureus; test: Antibacterial activity against methicillin-resistant Staphylococcus aureus CCARM 3167 after 24 hrs by two-fold serial dilution method; format: functional; conditions: CCARM 3167, 24 h; outline: as §2
[13] = system: Staphylococcus aureus; test: Antibacterial activity against Staphylococcus aureus 503 after 24 hrs by two-fold serial dilution method; format: functional; conditions: Staphylococcus aureus, 503, 24 h; outline: as §2
[14] = system: Staphylococcus aureus; test: Antibacterial activity against methicillin-resistant Staphylococcus aureus CCARM 3506 after 24 hrs by two-fold serial dilution method; format: functional; conditions: CCARM 3506, 24 h; outline: as §2
[15] = system: Staphylococcus aureus; test: Antibacterial activity against quinolone-resistant Staphylococcus aureus CCARM 3505 after 24 hrs by two-fold serial dilution method; format: functional; conditions: CCARM 3505, 24 h; outline: as §2

SMILES	MIC [1] [µg/mL]	MIC [2] [µg/mL]	MIC [3] [µg/mL]	MIC [4] [µg/mL]	MIC [5] [µg/mL]	MIC [6] [µg/mL]	MIC [7] [µg/mL]	MIC [8] [µg/mL]	inhibition in vivo at 50 mg/kg [9] [%]	MIC [10] [µg/mL]	MIC [11] [µg/mL]	MIC [12] [µg/mL]	MIC [13] [µg/mL]	MIC [14] [µg/mL]	MIC [15] [µg/mL]
Cc1ccc(-c2nn(-c3ccc([N+](=O)[O-])cc3[N+](=O)[O-])cc2/C=N/NC(=O)c2ccco2)cc1	> 64	> 64	> 64	> 64	> 64	> 64	> 64	> 64	36	> 64	> 64	> 64	> 64	> 64	> 64
N=C(N)N/N=C/c1cn(-c2ccc([N+](=O)[O-])cc2[N+](=O)[O-])nc1-c1ccccc1Cl	4 (≈ 9.33 µM)	8 (≈ 18.7 µM)	2 (≈ 4.66 µM)	16 (≈ 37.3 µM)	8 (≈ 18.7 µM)	8 (≈ 18.7 µM)	> 64	4 (≈ 9.33 µM)	84.6	> 64	16 (≈ 37.3 µM)	4 (≈ 9.33 µM)	4 (≈ 9.33 µM)	4 (≈ 9.33 µM)	4 (≈ 9.33 µM)
O=C(N/N=C/c1cn(-c2ccc([N+](=O)[O-])cc2[N+](=O)[O-])nc1-c1cccc(Cl)c1)c1ccco1	> 64	> 64	> 64	> 64	> 64	> 64	> 64	> 64	26.2	> 64	> 64	> 64	> 64	> 64	> 64
CCn1cc(C(=O)O)c(=O)c2cc(F)c(N3CCNCC3)cc21 [NORFLOXACIN]	–	–	–	–	–	> 64	–	–	–	–	–	8 (≈ 25.1 µM)	–	4 (≈ 12.5 µM)	> 64
O=C(N/N=C/c1cn(-c2ccc([N+](=O)[O-])cc2[N+](=O)[O-])nc1-c1ccccc1Br)c1ccco1	> 64	> 64	> 64	> 64	> 64	> 64	> 64	> 64	17.5	> 64	> 64	> 64	> 64	> 64	> 64
N=C(N)N/N=C/c1cn(-c2ccccc2)nc1-c1ccc(F)cc1	8 (≈ 24.8 µM)	> 64	8 (≈ 24.8 µM)	> 64	8 (≈ 24.8 µM)	16 (≈ 49.6 µM)	> 64	8 (≈ 24.8 µM)	61.4	> 64	> 64	8 (≈ 24.8 µM)	16 (≈ 49.6 µM)	8 (≈ 24.8 µM)	16 (≈ 49.6 µM)
CC(C)Cc1ccc(C(C)C(=O)O)cc1 (stereo not drawn) [IBUPROFEN]	–	–	–	–	–	–	–	–	29.6	–	–	–	–	–	–
N=C(N)N/N=C/c1cn(-c2ccc([N+](=O)[O-])cc2[N+](=O)[O-])nc1-c1ccccc1[N+](=O)[O-]	16 (≈ 36.4 µM)	32 (≈ 72.8 µM)	8 (≈ 18.2 µM)	32 (≈ 72.8 µM)	32 (≈ 72.8 µM)	32 (≈ 72.8 µM)	> 64	16 (≈ 36.4 µM)	58.3	> 64	32 (≈ 72.8 µM)	16 (≈ 36.4 µM)	16 (≈ 36.4 µM)	8 (≈ 18.2 µM)	16 (≈ 36.4 µM)
O=C(N/N=C/c1cn(-c2ccc([N+](=O)[O-])cc2[N+](=O)[O-])nc1-c1cccc(Br)c1)c1ccco1	> 64	> 64	> 64	> 64	> 64	> 64	> 64	> 64	25.3	> 64	> 64	> 64	> 64	> 64	> 64
N=C(N)N/N=C/c1cn(-c2ccccc2)nc1-c1ccc(Cl)cc1	> 64	> 64	> 64	> 64	> 64	> 64	> 64	16 (≈ 47.2 µM)	46	> 64	> 64	> 64	> 64	> 64	> 64
COc1c(N2C[C@@H]3CCCN[C@@H]3C2)c(F)cc2c(=O)c(C(=O)O)cn(C3CC3)c12 [MOXIFLOXACIN]	–	0.5 (≈ 1.25 µM)	0.5 (≈ 1.25 µM)	0.25 (≈ 0.623 µM)	–	4 (≈ 9.96 µM)	2 (≈ 4.98 µM)	0.25 (≈ 0.623 µM)	–	–	128 (≈ 319 µM)	–	2 (≈ 4.98 µM)	–	–

From ChEMBL document CHEMBL3627681, “Synthesis and biological evaluation of 1,3-diaryl pyrazole derivatives as potential antibacterial and anti-inflammatory agents” (2015)
